Measured values reported in ChEMBL document CHEMBL1123282, “Antiinflammatory activity of substituted 6-hydroxypyrimido[2,1-f]purine-2,4,8(1H,3H,9H)-triones. Atypical nonsteroidal antiinflammatory agents” (J Med Chem, 1986).

How the values were obtained:
Rattus norvegicus [1] = assay: Compound was tested in vivo for antiinflammatory activity against chronic adjuvant arthritic rat by therapeutic inhibition 1 degree paw after peroral administration of 30 mg/kg of dose; type: functional; settings: route oral
Rattus norvegicus [2] = assay: Compound was tested for intestinal Ulcerogenic effect in rats, activity expressed as ulcer incidence at a dose of 30 mg/kg; type: functional
Outline: (§1)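 Normal fed rats were gavaged once daily for three consecutive days at 10–300 mg/kg and killed 24 h after the last dose. Intestines were examined for ulcers, recording incidence per group of 8 and a lesion score (±SE).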

Rattus norvegicus [3] = assay: Compound was tested for intestinal Ulcerogenic effect in rats, activity expressed as ulcer incidence at a dose of 100 mg/kg; type: functional; outline: as §1
Rattus norvegicus [4] = assay: Compound was tested for gastric Ulcerogenic effect in rats, activity expressed as lesion length at a dose of 10 mg/kg
Rattus norvegicus [5] = assay: Compound was tested for gastric Ulcerogenic effect in rats, activity expressed as lesion length at a dose of 300 mg/kg
Cyclooxygenase = biological target: T1, Cyclooxygenase (Rattus norvegicus, UniProt P35355+Q63921); assay: In vitro inhibitory activity against Prostaglandin G/H synthase in rat neutrophils
T1 sequence (P35355 whole entry): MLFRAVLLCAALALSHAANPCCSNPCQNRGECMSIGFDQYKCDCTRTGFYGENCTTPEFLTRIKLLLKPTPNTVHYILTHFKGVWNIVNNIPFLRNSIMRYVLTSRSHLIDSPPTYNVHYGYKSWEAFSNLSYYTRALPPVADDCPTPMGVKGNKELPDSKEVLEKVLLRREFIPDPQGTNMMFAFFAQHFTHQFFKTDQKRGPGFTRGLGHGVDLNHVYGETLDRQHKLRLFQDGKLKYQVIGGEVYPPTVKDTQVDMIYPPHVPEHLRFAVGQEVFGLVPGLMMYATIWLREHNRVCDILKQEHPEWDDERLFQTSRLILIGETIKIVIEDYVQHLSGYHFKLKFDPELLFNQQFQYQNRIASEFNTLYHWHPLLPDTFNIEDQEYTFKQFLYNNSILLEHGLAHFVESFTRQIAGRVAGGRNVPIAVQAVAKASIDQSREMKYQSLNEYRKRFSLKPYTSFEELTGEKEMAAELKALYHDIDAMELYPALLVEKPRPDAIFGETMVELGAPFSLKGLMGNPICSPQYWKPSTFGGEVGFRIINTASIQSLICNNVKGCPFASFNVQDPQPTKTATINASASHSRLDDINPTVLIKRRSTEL
T1 sequence (Q63921 whole entry): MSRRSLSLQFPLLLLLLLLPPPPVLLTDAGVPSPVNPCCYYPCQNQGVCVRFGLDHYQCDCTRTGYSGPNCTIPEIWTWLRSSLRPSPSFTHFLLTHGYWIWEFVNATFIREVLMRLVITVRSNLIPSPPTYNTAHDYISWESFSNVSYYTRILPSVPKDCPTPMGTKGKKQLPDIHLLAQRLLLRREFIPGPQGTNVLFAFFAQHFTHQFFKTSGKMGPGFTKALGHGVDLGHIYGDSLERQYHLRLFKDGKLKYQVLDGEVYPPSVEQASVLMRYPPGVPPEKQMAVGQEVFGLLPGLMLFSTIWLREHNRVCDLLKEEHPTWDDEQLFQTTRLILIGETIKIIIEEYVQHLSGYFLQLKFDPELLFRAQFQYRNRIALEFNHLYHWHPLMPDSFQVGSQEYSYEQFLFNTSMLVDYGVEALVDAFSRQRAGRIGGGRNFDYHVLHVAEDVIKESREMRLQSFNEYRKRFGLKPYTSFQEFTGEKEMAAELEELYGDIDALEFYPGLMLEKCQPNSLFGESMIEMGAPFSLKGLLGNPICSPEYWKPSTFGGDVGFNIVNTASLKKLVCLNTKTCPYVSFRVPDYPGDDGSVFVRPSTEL

Rattus norvegicus [6] = assay: Compound was tested for intestinal Ulcerogenic effect in rats, activity expressed as lesion score at a dose of 30 mg/kg; type: functional; outline: as §1
Rattus norvegicus [7] = assay: Compound was tested in vivo for antiinflammatory activity against chronic adjuvant arthritic rat by therapeutic inhibition 1 degree paw after peroral administration of 10 mg/kg of dose; type: functional; settings: route oral
Rattus norvegicus [8] = assay: Compound was tested for intestinal Ulcerogenic effect in rats, activity expressed as lesion score at a dose of 10 mg/kg; type: functional; outline: as §1
Rattus norvegicus [9] = assay: Compound was tested for intestinal Ulcerogenic effect in rats at a dose of 30 mg/kg; type: functional; outline: as §1
Rattus norvegicus [10] = assay: Compound was tested in vivo for antiinflammatory activity against chronic adjuvant arthritic rat by therapeutic inhibition 2 degree paw after peroral administration of 3.3 mg/kg of dose; type: functional; settings: route oral
Rattus norvegicus [11] = assay: Compound was tested for gastric Ulcerogenic effect in rats, activity expressed as lesion length at a dose of 30 mg/kg
Rattus norvegicus [12] = assay: Compound was tested for intestinal Ulcerogenic effect in rats at a dose of 100 mg/kg; type: functional; outline: as §1
Rattus norvegicus [13] = assay: Compound was tested in vivo for antiinflammatory activity against chronic adjuvant arthritic rat by therapeutic inhibition 1 degree paw after peroral administration of 3.3 mg/kg of dose; type: functional; settings: route oral
Rattus norvegicus [14] = assay: Compound was tested for gastric Ulcerogenic effect in rats, activity expressed as lesion length at a dose of 100 mg/kg
Rattus norvegicus [15] = assay: Compound was tested in vivo for antiinflammatory activity against chronic adjuvant arthritic rat by therapeutic inhibition 2 degree paw after peroral administration of 30 mg/kg of dose; type: functional; settings: route oral
Rattus norvegicus [16] = assay: Compound was tested for intestinal Ulcerogenic effect in rats, activity expressed as ulcer incidence at a dose of 10 mg/kg; type: functional; outline: as §1
Rattus norvegicus [17] = assay: Compound was tested in vivo for antiinflammatory activity against chronic adjuvant arthritic rat by therapeutic inhibition 2 degree paw after peroral administration of 10 mg/kg of dose; type: functional; settings: route oral
Rattus norvegicus [18] = assay: Compound was tested for intestinal Ulcerogenic effect in rats, activity expressed as lesion score at a dose of 100 mg/kg; type: functional; outline: as §1
Rattus norvegicus [19] = assay: Compound was tested in vivo for antiinflammatory activity against chronic adjuvant arthritic rat by prophylactic inhibition 2 degree paw after peroral administration of 18 mg/kg of dose; settings: po
Rattus norvegicus [20] = assay: Compound was tested for gastric ulcerogenic effect in rats, activity expressed as lesion length at a dose of 30 mg/kg
Rattus norvegicus [21] = organism: Rattus norvegicus; assay: Delayed Type hypersensitivity (DTH) is measured by increase in ear thickness 24 hours after antigen injection into pinna 10e-3; type: functional
Rattus norvegicus [22] = assay: Antiinflammatory activity against collagen II arthritis in rats, activity% inhibition in injected paw edema; type: functional; set-up: concentration or dose not given beside the values
Outline: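 Rats immunised with bovine articular-cartilage type II collagen (dissolved in 0.01 M AcOH for 24 h at 4 °C, dialysed against saline) mixed in equal volume with incomplete Freund's adjuvant. Paws were examined weekly for 7 weeks. An animal counted as arthritic at Δ paw volume ≥8.0 (injected paw) or ≥4.0 (noninjected paw). Bone lesions were scored on lateral-projection foot radiographs. 16 rats/group.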

Rattus norvegicus [23] = assay: Compound was tested in vivo for antiinflammatory activity against chronic adjuvant arthritic rat by prophylactic inhibition 1 degree paw after peroral administration of 36 mg/kg of dose; settings: po

Compound	inhibition in vivo at 30 mg/kg (Rattus norvegicus [1]) [%]	Ulcer incidence (Rattus norvegicus [2]) [number/group]	Ulcer incidence (Rattus norvegicus [3]) [number/group]	Length (Rattus norvegicus [4]) [mm rat-1]	Length (Rattus norvegicus [5]) [mm rat-1]	IC50 (Cyclooxygenase) [µM]	Lesion score (Rattus norvegicus [6]) [mm rat-1]	inhibition in vivo at 10 mg/kg (Rattus norvegicus [7]) [%]	Lesion length (Rattus norvegicus [8]) [mm rat-1]	Ulcer incidence (Rattus norvegicus [9]) [number/group]	inhibition in vivo at 3.3 mg/kg (Rattus norvegicus [10]) [%]	Length (Rattus norvegicus [11]) [mm rat-1]	Ulcer incidence (Rattus norvegicus [12]) [number/group]	inhibition in vivo at 3.3 mg/kg (Rattus norvegicus [13]) [%]	Length (Rattus norvegicus [14]) [mm rat-1]	inhibition in vivo at 30 mg/kg (Rattus norvegicus [15]) [%]	Ulcer incidence (Rattus norvegicus [16]) [number/group]	inhibition in vivo at 10 mg/kg (Rattus norvegicus [17]) [%]	Lesion length (Rattus norvegicus [18]) [mm rat-1]	inhibition in vivo at 18 mg/kg (Rattus norvegicus [19]) [%]	further results
CC(C)=CCc1c(O)n(Cc2ccccc2)c2nc3c(c(=O)n(C)c(=O)n3C)n2c1=O	63	0	1	0	9.6	2	0	54	0	0	42	0	1	24	1	83	0	70	0.1	–	–
CC(C)=CCc1c(O)n(Cc2ccc(F)cc2)c2nc3c(c(=O)n(C)c(=O)n3C)n2c1=O	59	–	–	–	–	4.2	–	38	–	0	43	–	–	21	–	87	–	67	–	69	Length (Rattus norvegicus [20]): 0.1 mm rat-1; DTH (Rattus norvegicus [21]): 47.3 10e-3mm; Inhibition (Rattus norvegicus [22]): 53.9%; inhibition in vivo at 36 mg/kg (Rattus norvegicus [23]): 44%
CCCc1c(O)n(Cc2ccc(F)cc2)c2nc3c(c(=O)n(C)c(=O)n3C)n2c1=O	–	0	0	0	0	–	0	–	0	–	–	0	0	–	0.2	–	0	–	0	49	Inhibition (Rattus norvegicus [22]): 38.2%; inhibition in vivo at 36 mg/kg (Rattus norvegicus [23]): 60%
